Experiments:
human pGC-A receptor = target: T1, human pGC-A receptor (Homo sapiens, UniProt P16066); test: cGMP generation in HEK293 cells overexpressing human pGC-A; assay type: cell-based; conditions: mean±SEM
T1 sequence (P16066 33-1061): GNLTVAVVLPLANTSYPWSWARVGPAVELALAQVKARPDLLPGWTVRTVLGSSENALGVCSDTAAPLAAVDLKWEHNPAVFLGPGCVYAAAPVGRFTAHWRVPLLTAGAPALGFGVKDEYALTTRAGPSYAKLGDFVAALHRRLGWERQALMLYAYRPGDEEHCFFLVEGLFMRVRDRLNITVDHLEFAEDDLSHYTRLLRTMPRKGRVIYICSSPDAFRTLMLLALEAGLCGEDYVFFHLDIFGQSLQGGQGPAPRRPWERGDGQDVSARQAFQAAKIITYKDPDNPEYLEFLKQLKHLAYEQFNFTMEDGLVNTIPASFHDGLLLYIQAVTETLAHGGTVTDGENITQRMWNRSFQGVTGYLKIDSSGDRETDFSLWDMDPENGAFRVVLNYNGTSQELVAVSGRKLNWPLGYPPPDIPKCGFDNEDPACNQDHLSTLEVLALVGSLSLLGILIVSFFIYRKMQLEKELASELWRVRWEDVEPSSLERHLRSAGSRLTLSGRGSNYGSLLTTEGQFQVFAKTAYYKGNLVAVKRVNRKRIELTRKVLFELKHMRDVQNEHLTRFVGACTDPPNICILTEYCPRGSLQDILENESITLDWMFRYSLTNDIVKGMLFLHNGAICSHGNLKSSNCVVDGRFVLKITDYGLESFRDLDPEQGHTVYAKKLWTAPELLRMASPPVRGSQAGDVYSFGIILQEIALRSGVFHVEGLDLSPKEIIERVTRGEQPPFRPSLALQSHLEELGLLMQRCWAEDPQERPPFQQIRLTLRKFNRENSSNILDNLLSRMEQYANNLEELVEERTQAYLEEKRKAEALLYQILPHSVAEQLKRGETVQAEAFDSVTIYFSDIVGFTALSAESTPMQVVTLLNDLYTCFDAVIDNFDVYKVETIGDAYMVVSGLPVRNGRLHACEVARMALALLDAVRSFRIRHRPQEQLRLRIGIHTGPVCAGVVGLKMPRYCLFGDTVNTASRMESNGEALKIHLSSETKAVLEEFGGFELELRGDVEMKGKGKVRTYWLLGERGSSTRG
Summary of the method: (§1)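 HEK293 cells stably expressing human pGC-A or pGC-B, or parental cells, were kept in DMEM with 10% FBS and 250 ug/ml G418. Cells were grown overnight to 80–90% confluency. They were treated for 10 min with serial concentrations (10−10 to 10−6 M) in HBSS containing 0.1% BSA, 2 mM HEPES and 0.5 mM IBMX; buffer alone served as vehicle. After a PBS wash and lysis in 0.1 M HCl, intracellular cGMP was measured by ELISA.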

[1] = target: natriuretic peptide clearance receptor (NPRC), tagged with green fluorescence protein (UniProt P17342); test: AlphaScreen or HTRF
[2] = test system: human cardiac fibroblasts (HCFs); test: Differentiation to myofibroblasts; assay type: cell-based; conditions: 10^−6 M, TGFβ−1 5 ng/mL
Summary of the method: (§2)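 Fibroblasts were serum-starved in 0.01% FBS for 48 h, then given TGFβ-1 (5 ng/ml) with or without test compound (10−6 M) for 24, 48 and 72 h. For immunostaining, cells were fixed in 4% formaldehyde, permeabilised with 0.2% Triton X-100, and stained with anti-α-SMA (1:200, 4 °C overnight), a Texas Red secondary and DAPI; confocal images were scored as corrected total cell fluorescence. For western blots, NP-40 lysates were probed for α-SMA and normalised to GAPDH.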

[3] = test system: human renal fibroblasts (HRFs); test: Fibroblast proliferation quantified by cell counting, HRFs; assay type: cell-based; conditions: 10^−6 M, TGFβ−1 5 ng/ml, 72 hours, trypan blue, Cedex XS Analyzer (Supplemental Table 2)
Summary of the method: (§3)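 Fibroblasts at passages 4–8, purity checked by vimentin immunostaining, were counted, seeded in complete medium and held overnight at 37 °C, 5% CO2. Medium was replaced with fresh medium containing TGFβ-1 (5 ng/ml) alone or with test compound (10−8, 10−7 or 10−6 M) for 8 or 72 h. Cells were then trypsinized, stained with 0.2% trypan blue and counted on an automated analyzer.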

[4] = test system: human renal fibroblasts (HRFs); test: cGMP generation in human primary renal fibroblasts; assay type: cell-based
Summary of the method: (§4)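 Primary human cardiac and renal fibroblasts, checked for purity by vimentin staining, were used at passages 4–8. Cells grown to 80% confluency were treated for 10 min with buffer (HBSS, 0.1% BSA, 2 mM HEPES, 0.5 mM IBMX) alone or with test compound at 10−8, 10−7 or 10−6 M. Cells were washed in PBS and lysed in 0.1 M HCl, and intracellular cGMP was measured by ELISA.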

human pGC-B receptor = target: T2, human pGC-B receptor (Homo sapiens, UniProt P20594); test: cGMP generation in HEK293 cells overexpressing human pGC-B; assay type: cell-based; conditions: 10 min; for cGMP generation in HEK293 pGC-B cells compared to vehicle: 10^−8.5 to 10^−6 M, 0.5 mM IBMX, intracellular cGMP ELISA, triplicate
T2 sequence (P20594 23-1047): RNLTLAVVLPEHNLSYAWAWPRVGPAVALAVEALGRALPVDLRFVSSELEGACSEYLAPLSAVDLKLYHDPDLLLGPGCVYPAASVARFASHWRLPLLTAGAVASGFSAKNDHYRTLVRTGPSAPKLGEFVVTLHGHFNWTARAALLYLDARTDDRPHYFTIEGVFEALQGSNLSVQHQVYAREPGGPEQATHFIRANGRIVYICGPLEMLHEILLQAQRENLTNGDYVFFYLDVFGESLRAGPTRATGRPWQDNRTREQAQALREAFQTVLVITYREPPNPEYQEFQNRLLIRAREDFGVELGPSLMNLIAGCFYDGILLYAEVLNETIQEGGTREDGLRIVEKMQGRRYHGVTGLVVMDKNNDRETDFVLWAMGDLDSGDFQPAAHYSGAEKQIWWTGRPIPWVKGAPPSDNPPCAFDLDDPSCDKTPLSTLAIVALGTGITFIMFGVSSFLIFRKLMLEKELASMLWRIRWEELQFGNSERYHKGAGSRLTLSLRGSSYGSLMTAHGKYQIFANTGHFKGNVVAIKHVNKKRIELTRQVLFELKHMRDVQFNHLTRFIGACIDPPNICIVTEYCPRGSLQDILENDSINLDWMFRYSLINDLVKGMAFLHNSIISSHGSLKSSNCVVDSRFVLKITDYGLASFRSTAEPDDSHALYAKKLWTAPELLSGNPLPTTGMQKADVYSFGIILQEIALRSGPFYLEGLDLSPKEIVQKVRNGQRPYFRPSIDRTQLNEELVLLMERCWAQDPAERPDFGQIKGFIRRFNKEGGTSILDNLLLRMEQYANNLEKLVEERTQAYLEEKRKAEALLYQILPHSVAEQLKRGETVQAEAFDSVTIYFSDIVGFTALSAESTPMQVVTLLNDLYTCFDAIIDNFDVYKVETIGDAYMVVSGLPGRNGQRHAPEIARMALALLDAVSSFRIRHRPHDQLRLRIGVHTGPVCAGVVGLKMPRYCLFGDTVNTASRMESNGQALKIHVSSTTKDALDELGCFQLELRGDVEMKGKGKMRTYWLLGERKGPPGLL
Summary of the method: as §1

[5] = test system: human cardiac fibroblasts (HCFs); test: cGMP generation in human primary cardiac fibroblasts; assay type: cell-based; conditions: 10^−8, 10^−7 and 10^−6 M, 10 min, 0.5 mM IBMX, cGMP ELISA, vs vehicle
Summary of the method: as §4

[6] = Blood pressure and renal function with acute IV infusion; assay type: in vivo, Fischer rats; conditions: mean ± SEM, n=4/group; for UV (urine flow): 60 min clearance; for UNaV (urinary sodium excretion rate): flame photometry; for GFR (glomerular filtration rate): inulin clearance; for ΔMAP (change in mean arterial pressure): normal rats
Summary of the method: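 Male Fischer rats (about 2 months, 200–250 g) under isoflurane (2–3% in oxygen) had jugular vein, carotid artery and bladder catheters. After 30 min equilibration with IV inulin and saline, test compound or 0.9% saline vehicle was infused IV with inulin for 75 min, including a 15 min lead-in. BP was recorded and urine collected over a 60 min clearance period. Urinary sodium was measured by flame photometry and inulin by anthrone; GFR was taken from inulin clearance. n=4/group.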

Plasma CNP-like levels = assay type: in vivo, Fischer rats; conditions: low, medium and high dose (4.55, 45.5, 455 pmol/kg/min) IV infusion 75 min, normal rats, RIA, n=4/group
Summary of the method: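 They then received a 75 min continuous IV infusion (15 min lead-in) of native peptide, analogue or 0.9% saline vehicle with inulin. Infusion rate was weight-adjusted. Blood was taken after the 60 min clearance period. A non-equilibrium RIA used a CNP-sequence antibody (standard curve 0.5–128 pg; <1% cross-reactivity with ANP, BNP).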

[7] = test system: human renal fibroblasts (HRFs); test: Live-cell real-time proliferation imaging; assay type: cell-based; conditions: 10^−6 M, similar to vehicle (Supplemental Table 1)
[8] = test system: human cardiac fibroblasts (HCFs); test: Live-cell real-time proliferation imaging; assay type: cell-based; conditions: 10^−6 M, similar to vehicle (Supplemental Table 1)
[9] = test system: human cardiac fibroblasts (HCFs); test: Fibroblast proliferation quantified by cell counting, HCFs; assay type: cell-based; conditions: 10^−6 M, TGFβ−1 5 ng/ml, 72 hours, trypan blue, Cedex XS Analyzer (Supplemental Table 2)
Summary of the method: as §3

[10] = test system: human renal fibroblasts (HRFs); test: Differentiation to myofibroblasts; assay type: cell-based; conditions: 10^−6 M, TGFβ−1 5 ng/mL
Summary of the method: as §2

parental HEK293 cells = test: cGMP generation in parental; assay type: cell-based, human; conditions: levels similar to vehicle treatment (Supplemental Figure 2)
Summary of the method: as §1

[11] = 48 and 72 hours (data not shown)
[12] = 24 hours, immunostaining and western blotting
[13] = High = 455 pmol/kg/min IV infusion
[14] = Low = 4.55 pmol/kg/min IV infusion
[15] = Medium = 45.5 pmol/kg/min IV infusion

natriuretic peptide clearance receptor (NPRC), tagged with green fluorescence protein, sequence (P17342 27-541): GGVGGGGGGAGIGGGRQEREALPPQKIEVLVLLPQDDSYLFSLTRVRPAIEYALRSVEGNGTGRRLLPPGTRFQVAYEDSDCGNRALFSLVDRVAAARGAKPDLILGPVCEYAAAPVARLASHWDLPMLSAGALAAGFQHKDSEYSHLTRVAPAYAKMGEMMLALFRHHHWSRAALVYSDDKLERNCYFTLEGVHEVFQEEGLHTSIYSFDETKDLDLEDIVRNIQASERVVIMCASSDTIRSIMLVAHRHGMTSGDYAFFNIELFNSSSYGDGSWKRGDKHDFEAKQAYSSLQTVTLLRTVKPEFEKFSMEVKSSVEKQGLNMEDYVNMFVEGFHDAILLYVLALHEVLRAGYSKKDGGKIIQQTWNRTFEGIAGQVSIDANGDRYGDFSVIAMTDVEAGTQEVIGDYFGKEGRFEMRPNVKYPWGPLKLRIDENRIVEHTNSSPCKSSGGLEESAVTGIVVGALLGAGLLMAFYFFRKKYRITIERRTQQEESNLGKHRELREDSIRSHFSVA

Row | Substance | cGMP generation in HEK293 pGC-B cells compared to vehicle (human pGC-B receptor) | UV (urine flow) [6, 13] [µL/min] | UNaV (urinary sodium excretion rate) [6, 13] [uEq/min] | GFR (glomerular filtration rate) [6, 13] [mL/min] | UV (urine flow) [6, 14] [µL/min] | UNaV (urinary sodium excretion rate) [6, 14] [uEq/min] | GFR (glomerular filtration rate) [6, 14] [mL/min] | ΔMAP (change in mean arterial pressure) [6, 14] [mmHg] | UV (urine flow) [6, 15] [µL/min] | UNaV (urinary sodium excretion rate) [6, 15] [uEq/min] | GFR (glomerular filtration rate) [6, 15] [mL/min] | ΔMAP (change in mean arterial pressure) [6, 15] [mmHg] | Plasma CNP-like levels (CLL) (Plasma CNP-like levels) | cGMP generation in parental HEK293 cells (parental HEK293 cells) | further results
1 | b-type natriuretic peptide [BNP] | – | – | – | – | – | – | – | – | – | – | – | – | – | – | cGMP in HEK293 pGC-A cells (human pGC-A receptor; 10^−6 M): 1028±73 pmol/mL; cGMP in HEK293 pGC-A cells (human pGC-A receptor; 10^−8 M): 385±66 pmol/mL; cGMP in HEK293 pGC-A cells (human pGC-A receptor; 10^−10 M): 5±1 pmol/mL
2 | C53, the 53-AA intermediate form of proCNP processing (peptide) | – | – | – | – | – | – | – | – | – | – | – | – | – | – | AlphaScreen signal [1]: 200
3 | NH2 - DLRVDTKSRAAWARLLQEHPNARKYKGANKKGLSKGCFGLKLDRIGSMSGLGC – COOH [C53] | significant cGMP generation | 13.5 ± 2.0 | 1.1±0.3 | 1.1 ± 0.2 | 13.3 ± 2.0 | 0.9±0.2 | 1.2 ± 0.1 | −0.5±1.0 | 11.3 ± 0.8 | 1.0±0.1 | 1.5 ± 0.1 | −1.4±1.1 | increased plasma CLL levels in a dose-dependent manner | did not generate cGMP | Reduction of differentiation of HCFs to myofibroblasts [2, 11]: not sustained; Differentiation of HCFs to myofibroblasts (α-SMA expression) [2, 12]: significantly reduced the differentiation; TGFβ−1 induced HRFs proliferation by cell counting [3]: suppressed TGFβ−1 induced proliferation; Intracellular cGMP in HRFs ([4]; 10^−8, 10^−7 and 10^−6 M, 10 min, 0.5 mM IBMX, cGMP ELISA, vs vehicle, dose-dependent): increased intracellular cGMP levels; cGMP values in HRFs compared to HCFs ([4]; ratio HRFs/HCFs): 16 fold; pGC-B receptor potency compared to CNP (human pGC-B receptor; HEK293 pGC-B cells, 10^−10 to 10^−6 M, cGMP ELISA): no difference observed; Intracellular cGMP in HCFs [5]: increased intracellular cGMP levels; ΔMAP (change in mean arterial pressure) [6, 13]: −3.7±2.6 mmHg; HRFs proliferation in the absence of TGFβ−1 stimulation [7]: had no effect on proliferation; HCFs proliferation in the absence of TGFβ−1 stimulation [8]: had no effect on proliferation; TGFβ−1 induced HCFs proliferation by cell counting [9]: suppressed TGFβ−1 induced proliferation; Reduction of differentiation of HRFs to myofibroblasts [10, 11]: not sustained; Differentiation of HRFs to myofibroblasts (α-SMA expression) [10, 12]: significantly reduced the differentiation
4 | NH2-GLSKGCFGLKLDRIGSMSGLGC-COOH [CNP, C-type natriuretic peptide, reference compound] | significant cGMP generation | 9.8 ± 0.3 | 0.9±0.1 | 1.3 ± 0.1 | 11.3 ± 1.0 | 0.8±0.1 | 1.2 ± 0.1 | −0.9±0.9 | 10.0 ± 0.9 | 0.7±0.1 | 1.2 ± 0.2 | −1.9±0.5 | increased plasma CLL levels in a dose-dependent manner | did not generate cGMP | –

Reference: article PMC6557127 (Journal of molecular and cellular cardiology, 2019)
